Test results as given in ChEMBL document CHEMBL2146403, “Synthesis and Antitumor Activity of Ellagic Acid Peracetate” (ACS Med Chem Lett, 2012).
Active and inactive are the calls of the source. The rule behind the calls is not given here.

Legend:
Mus musculus [1] = assay: Toxicity in C57BL/6 mouse assessed as change in liver weight at 0.5 mg/kg, po administered for 3 weeks relative to vehicle-treated control; type: organism-based; set-up: dose 0.5 mg/kg, route oral; settings: in vivo, 504 h
Method in brief: (§1)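 Oral acute toxicity in normal mice dosed daily with test agent or vehicle for 3 weeks. Body, spleen and liver were inspected and weighed. Values are group means with n ≥ 4 and SE bars.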

Mus musculus [2] = assay: Immunoenhancing activity in C57BL/6 mouse assessed as increase in total immune cells in bone marrow at 0.5 mg/kg, po administered for 1 week by trypan blue exclusion method relative to vehicle-treated control; type: functional
Method in brief: (§2)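 Tumor-free normal mice were dosed for 1 week with test agent or vehicle. WBCs in peripheral blood and immune cells enriched from bone marrow and liver were counted by Trypan Blue exclusion and compared with the vehicle group. Columns are group means, bars SE, significance p ≤ 0.05.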

Mus musculus [3] = assay: Immunoenhancing activity in C57BL/6 mouse assessed as increase in total immune cells in liver at 0.5 mg/kg, po administered for 1 week by trypan blue exclusion method relative to vehicle-treated control; type: functional; method in brief: as §2
B16 [4] = assay: Induction of apoptosis in mouse B16 cells assessed as viable cells at 10 uM after 72 hrs by AnnexinV/PI staining-based flow cytometric analysis (reference value: 90%); type: functional; settings: B16, 72 h, read-out: Activity
B16 [5] = assay: Antitumor activity against mouse B16 cells xenografted in C57BL/6 mouse assessed as tumor growth inhibition at 0.5 mg/kg, po administered for 1 week prior to tumor injection followed by treatment for additional 2 weeks relative to vehicle-treated control; type: functional
Method in brief: (§3)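 Subcutaneous B16 melanoma in C57BL/6 immunocompetent mice aged 8–12 weeks. Test agent or vehicle was given daily in drinking water at 0.5 mg/kg for one week. B16 cells were then inoculated and dosing continued for 2 more weeks. At sacrifice, tumors were excised and weighed against the vehicle group, and kidneys, livers and spleens were inspected.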

Mus musculus [6] = assay: Immunomodulatory activity in C57BL/6 mouse NK cells expressing NK1.1 and CD3 assessed as cell surface CD107a expression level at 0.5 mg/kg, po administered for 1 week by YAC1 co culture-based immunostaining analysis (reference value: 41.5%); type: functional
Mus musculus [7] = assay: Immunoenhancing activity in C57BL/6 mouse assessed as increase in immune subset cells in bone marrow at 0.5 mg/kg, po administered for 1 week by flow cytometric analysis relative to vehicle-treated control; type: functional, organism-based; set-up: dose 0.5 mg/kg
B16 [8] = assay: Induction of apoptosis in mouse B16 cells assessed as early apoptotic cells at 10 uM after 72 hrs by AnnexinV/PI staining-based flow cytometric analysis (reference value: 2.28%); type: functional
Mus musculus [9] = assay: Toxicity in C57BL/6 mouse assessed as change in spleen weight at 0.5 mg/kg, po administered for 3 weeks relative to vehicle-treated control; type: organism-based; set-up: dose 0.5 mg/kg, route oral; settings: in vivo, 504 h; method in brief: as §1
Mus musculus [10] = assay: Immunomodulatory activity in C57BL/6 mouse CD3-deficient NK cells expressing NK1.1 assessed as […]- and IL-18 induced IFNgamma level at 0.5 mg/kg, po administered for 1 week by flow cytometric analysis (reference value: 76.7%); type: functional
B16 [11] = assay: Growth inhibition of mouse B16 cells at 10 uM after 24 to 96 hrs by trypan blue exclusion assay; type: functional, cell-based
Mus musculus [12] = assay: Immunoenhancing activity in C57BL/6 mouse assessed as increase in immune subset cells in liver at 0.5 mg/kg, po administered for 1 week by flow cytometric analysis relative to vehicle-treated control; type: functional, organism-based; set-up: dose 0.5 mg/kg
B16 [13] = assay: Induction of apoptosis in mouse B16 cells assessed as decrease in Bcl2 expression at 10 uM after 72 hrs by Western blot analysis; type: functional, cell-based
B16 [14] = assay: Induction of apoptosis in mouse B16 cells assessed as late apoptotic cells at 10 uM after 72 hrs by AnnexinV/PI staining-based flow cytometric analysis (reference value: 2.48%); type: functional
Mus musculus [15] = assay: Immunoenhancing activity in C57BL/6 mouse assessed as increase in peripheral blood WBC level at 0.5 mg/kg, po administered for 1 week by trypan blue exclusion method relative to vehicle-treated control; type: functional; method in brief: as §2
Mus musculus [16] = assay: Toxicity in C57BL/6 mouse assessed as change in body weight at 0.5 mg/kg, po administered for 3 weeks relative to vehicle-treated control; type: organism-based; set-up: dose 0.5 mg/kg, route oral; settings: in vivo, 504 h; method in brief: as §1
Mus musculus [17] = assay: Toxicity in C57BL/6 mouse xenografted with B16 cells assessed as adverse effects at 0.5 mg/kg, po administered for 1 week prior to tumor injection followed by treatment for additional 2 weeks relative to vehicle-treated control; type: organism-based; set-up: dose 0.5 mg/kg, route oral; settings: in vivo; method in brief: as §3
B16 [18] = assay: Induction of apoptosis in mouse B16 cells assessed as necrotic cells at 10 uM after 72 hrs by AnnexinV/PI staining-based flow cytometric analysis (reference value: 5.26%); type: functional

| SMILES | Activity (Mus musculus [1]) | Activity (Mus musculus [2]) | Activity (Mus musculus [3]) | viability at 10 µM (B16 [4]) [%] | inhibition in vivo at 0.5 mg/kg (B16 [5]; read-out: GI) [%] | Activity (Mus musculus [6]) [%] | Activity (Mus musculus [7]) | Activity (B16 [8]) [%] | Activity (Mus musculus [9]) | Activity (Mus musculus [10]) [%] | growth inhibition (GI) (B16 [11]) | Activity (Mus musculus [12]) | Activity (B16 [13]) | Activity (B16 [14]) [%] | Activity (Mus musculus [15]) [%] | Activity (Mus musculus [16]) | Activity (Mus musculus [17]) | Activity (B16 [18]) [%] | growth inhibition (GI) (B16 [5]) |
| --- | --- | --- | --- | --- | --- | --- | --- | --- | --- | --- | --- | --- | --- | --- | --- | --- | --- | --- | --- |
| CC(=O)Oc1cc2c(=O)oc3c(OC(C)=O)c(OC(C)=O)cc4c(=O)oc(c1OC(C)=O)c2c34 [ELLAGIC ACID TETRAACETATE] | Non-toxic | 50% | 200% | 71.4 | 70 | 40.4 | inactive | 6.99 | Non-toxic | 78.2 | Active | inactive | Active | 9.78 | 70 | Non-toxic | Non-toxic | 11.8 | – |
| O=c1oc2c(O)c(O)cc3c(=O)oc4c(O)c(O)cc1c4c23 [ELLAGIC ACID] | Non-toxic | inactive | inactive | 83.9 | – | 37.2 | inactive | 4.33 | Non-toxic | 74.9 | Active | inactive | Active | 6.84 | – | Non-toxic | Non-toxic | 4.95 | inactive |
